What was measured:
[1] = tested on: Galleria mellonella larvae; assay: In vivo toxicity in Galleria mellonella larvae; settings: G. mellonella larvae, N=10 per group
Outline: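 Sixth-instar Galleria mellonella larvae (200–300 mg) were held in sawdust at 4 °C until use. Groups of ten were injected with 10 μl of test compound, colistin or 0.9 % NaCl saline control into the second rear proleg, then kept at 30 °C.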

A. baumannii ATCC 19606 = assay: Antimicrobial activity screening; type: cell-based, Acinetobacter baumannii; settings: 50 µg/ml screen

Compound | mortality after 24h ([1]; 50 µg/larvae (10 μl of 5 mg/ml), 30 °C) | LD50 ([1]; 10 μl injected, viability at 48h) | growth inhibition against A. baumannii ATCC 19,606 (A. baumannii ATCC 19606)
Colistin | 50% | 5 mg/mL | 
CCCC(=O)NCCCC[C@H](NC(=O)[C@@H](NC(=O)[C@H](CCCCN)NC(=O)[C@H](CCCCN)NC(=O)[C@@H](Cc1ccccc1)NC(=O)[C@H](CC(C)C)NC(=O)[C@H](CCCCN)NC(=O)[C@H](CCCCN)NC(C)=O)[C@@H](C)CC)C(=O)N[C@@H](CCCCN)C(=O)N[C@@H](Cc1ccc(O)cc1)C(=O)N[C@@H](CC(C)C)C(N)=O [BP474] |  |  | ≥ 93%

From publication PMC11904594 (Current Research in Microbial Sciences, 2025)
